Measurements reported in publication PMC5352298 (Pharmacological research, 2016).
Like-named read-outs stand apart in the source and are kept apart here.

What was measured:
rat sciatic nerve = test: Sciatic nerve compound action potential; details: 40 Hz
rats with SNL neuropathy [1] = details: rat, same paradigm; cited from earlier work
[2] = tested on: mice (carrageenan induced paw edema); test: Carrageenan induced paw edema; format: in vivo, mouse
Summary of the method: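 Male CF-1 mice (20–35 g), n=5 per group. Test compound, ibuprofen (100 mg/kg, positive control) or MC vehicle given i.p. 2 h before intraplantar 25 μl λ-carrageenan; an MC/saline group also included. Both paws measured by caliper at baseline and 0.5, 1, 2, 3, 4, 6, 8 and 24 h. % edema = thickness/baseline. Mean ± s.e.m.; Tukey test.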

[3] = tested on: mice (acetic-acid induced abdominal constriction); details: cited from earlier work
[4] = tested on: mice (formalin-induced paw licking); details: same test; cited from earlier work
rats with SNL neuropathy [5] = test: Spinal nerve ligation; format: in vivo; details: rat
Summary of the method: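 Rats with pre-surgery threshold >15 g underwent L5–L6 spinal nerve ligation under ketamine/xylazine. Test compound at 40, 60 or 80 mg/kg i.p., MC vehicle, or MTMCD positive control, given 7, 14 and 21 days post-surgery. Latin-square design; experimenter blinded. Nine von Frey filaments (0.6–26 g); protected = no response to 15 g. TPE = earliest time of highest mean threshold.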

[6] = tested on: mice (acetic-acid induced abdominal constriction); test: Acetic acid-induced abdominal constriction; format: in vivo, mouse; details: for protective index (PI), writhing test: TD50 vs ED50
[7] = rats, 60 mg/kg, multisol solution, previous study; cited from earlier work
[8] = tested on: mice (formalin-induced paw licking); test: Formalin test; format: in vivo, mouse; details: for reduction of licking-time AUC vs control, acute phase: acute phase 0–10 min; for reduction of licking-time AUC vs control, inflammatory phase: inflammatory phase 10–40 min; for ID50 (dose reducing the nociceptive response by 50% compared to control), acute phase / ID50 (dose reducing the nociceptive response by 50% compared to control), inflammatory phase: i.p.
[9] = tested on: mice (carrageenan induced heat hyperalgesia); test: Carrageenan test, heat hyperalgesia; format: in vivo, mouse; details: for paw thickness an hour following administration: carrageenan injected paw
Summary of the method: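 Mice acclimated 1 h on a 30°C plate, then 25 μl carrageenan (20 mg/ml in saline) s.c. into left hind plantar paw. Test compound (10–70 mg/kg), VPA (100 mg/kg) or 0.5% MC given i.p. 15 min before testing at 3 h; Sal/MC and Carr/MC controls; blinded. Radiant heat (35% intensity): flinch latency, mean of two readings 5 min apart, ipsilateral minus contralateral.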

[10] = Pharmacokinetic study in mice; format: in vivo, mouse; details: 80 mg/kg i.p.
Summary of the method: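 Mice dosed 80 mg/kg i.p. (suspension in 0.5% MC), 4 per time point. Aortic blood collected after sacrifice at 0.25, 0.5, 1, 1.5, 2, 2.5 and 4 h. Heparinised plasma (3000g, 10 min) stored at −80°C. Chloroform extraction with N-methyl VCD internal standard, then GC/MS. Non-compartmental analysis: Cmax observed; CL/F = Dose/AUC; V/F = CL/F ÷ terminal slope.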

[11] = Pharmacokinetic study in rats; format: in vivo, rat; details: 80 mg/kg i.p.
Summary of the method: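 Rats given 80 mg/kg i.p. in 0.5% MC, four animals per time point. Cardiac-puncture blood (5 ml) taken at sacrifice at 0.25, 0.5, 1, 1.5, 2 and 4 h. Plasma (3000g, 10 min) held at −80°C, chloroform-extracted with N-methyl VCD internal standard and assayed by GC/MS. Non-compartmental: observed Cmax, CL/F = Dose/AUC, V/F = CL/F divided by terminal slope.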

mice = details: mouse, in vivo, ip; cited from earlier work
[12] = sedation for the first 15 minutes after dosing

## CCN(CC)CC(=O)Nc1c(C)cccc1C [lidocaine, Lidocaine, reference compound]
Rat sciatic nerve; 1mM, baseline 100%
  PAR of the first CAP normalized to baseline, phasic stimulation: 22.5%
  PAR of the last CAP normalized to baseline, phasic stimulation: 14.7%

## NCC1(CC(=O)O)CCCCC1 [gabapentin]
Rats with SNL neuropathy [1]
  ED50 (antiallodynic, SNL model): 32 mg/kg

## CC(C)Cc1ccc(C(C)C(=O)O)cc1 (stereo not drawn) [Ibuprofen, reference compound]
[2]; 100 mg/kg i.p., significant after 4 hours (p<0.05)
  percent paw thickness following carrageenan injection: decreased percent paw thickness
[3]
  ED50 in the writhing model: 33 mg/kg

## CN1C(C(=O)Nc2ccccn2)=C(O)c2ccccc2S1(=O)=O [piroxicam]
[3]
  ED50 in the writhing model: 100 mg/kg

## COc1ccc2c3c1O[C@H]1[C@@H](O)C=C[C@H]4[C@@H](C2)N(C)CC[C@@]341 [codeine]
[4]
  potency (effective dose) in the formalin test: 25 to 50 mg/kg

## CN1CC[C@]23c4c5ccc(O)c4O[C@H]2[C@@H](O)C=C[C@H]3[C@H]1C5 [morphine]
[4]
  potency (effective dose) in the formalin test: 5 to 10 mg/kg

## CC(=O)Oc1ccccc1C(=O)O [aspirin]
[3]
  ED50 in the writhing model: 82 to 228 mg/kg

## CNC(=O)CC1C(C)(C)C1(C)C [MTMCD, N-methyl tetramethylcyclopropyl acetamide, reference compound]
Rats with SNL neuropathy [5]; 80 mg/kg i.p.
  antiallodynic effect vs MC (positive control): antiallodynic effect significantly different than MC

## CCCC(C(N)=O)C(C)CC (stereo not drawn) [SPD, sec-Butylpropylacetamide]
[6]
  protective index (PI), writhing test: 2.2
[6]; mice, 30, 50 and 70 mg/kg i.p., p<0.001
  mean number of writhes: significantly reduced
[6]; mice, i.p.
  dose of maximum efficacy in the writhing test: 30 mg/kg
[6]; mice, i.p., 95% CI 24.3–67 mg/kg (SPD), 18–61mg/kg (VPA)
  ED50 in the writhing test: 40 mg/kg
[2]; 70 mg/kg i.p.
  percent paw thickness up to 24 hours following carrageenan injection: did not decrease percent paw thickness
[7]
  CL/F: 1.9
[8]; mice
  potency (effective dose) in the formalin test: 70 mg/kg
  ID50 (dose reducing the nociceptive response by 50% compared to control), acute phase: 39 mg/kg
  ID50 (dose reducing the nociceptive response by 50% compared to control), inflammatory phase: 40 mg/kg
[8]; mice, 70 mg/kg i.p.
  reduction of licking-time AUC vs control, acute phase: 55%
  reduction of licking-time AUC vs control, inflammatory phase: 74%
[8]; ratio between ID50 and TD50, TD50 from White et al., 2012
  protective index (PI), formalin test: 2.2
[9]; 70 mg/kg i.p.
  heat hyperalgesia, normalized mean withdrawal time vs Carr/MC: statistically different from the Carr/MC group
[9]
  paw thickness an hour following administration: Neither SPD nor VPA decreased paw thickness
[9]; i.p., at TPE, 95% CI 29.3–110
  ED50 in the carrageenan model (heat hyperalgesia): 49 mg/kg
[10]
  CL/F: 28.3 mL/min/kg
  peak plasma concentration (Cmax): 77.2 µg/mL
  volume of distribution: 0.9 L/kg
[10]; [12]
  signs of toxicity: not associated with any signs of toxicity except sedation
[11]
  CL/F: 15 mL/min/kg
  peak plasma concentration (Cmax): 66.2 µg/mL
  volume of distribution: 1.1 L/kg
[11]; [12]
  signs of toxicity: not associated with any signs of toxicity except sedation
Rat sciatic nerve; 3mM, baseline 96.5%
  ratio between last and first CAP (Δf), phasic stimulation: 96%
Rat sciatic nerve; 3mM, baseline 100%
  PAR of the first and last CAP normalized to baseline, phasic stimulation: 90%
Rats with SNL neuropathy [5]; 60 and 80 mg/kg i.p., p<0.05
  tactile allodynia compared to control: significantly reduced tactile allodynia
Rats with SNL neuropathy [5]; i.p.
  time to peak antiallodynic effect (TPE): 60 min
Rats with SNL neuropathy [5]; i.p., at TPE (60 min), 95% CI of 9–61 mg/kg
  ED50 (antiallodynic, SNL model): 49 mg/kg

## CCCC(CCC)C(=O)O [VPA, valproic acid, reference compound]
[6]; Mus musculus, ip, read-out: ED50 in the writhing test
  ED50: 44 mg/kg
[6]
  protective index (PI), writhing test: 8.8
[6]; mice, 50 and 100 mg/kg i.p.
  number of writhes: significantly reduced the number of writhes
mice
  TD50: 391 mg/kg
[8]; mice, 70 mg/kg i.p.
  licking time: unable to reduce the licking time significantly
[8]; mice, 100 mg/kg i.p.
  licking time: showed reduction in only one of the two phases evaluated
[8]; mice, 300 mg/kg i.p.
  reduction of licking-time AUC vs control, acute phase: 46%
  reduction of licking-time AUC vs control, inflammatory phase: 75%
[8]; mice
  ID50 (dose reducing the nociceptive response by 50% compared to control), acute phase: 136 mg/kg
  ID50 (dose reducing the nociceptive response by 50% compared to control), inflammatory phase: 113 mg/kg
[9]; 100 mg/kg i.p.
  heat hyperalgesia vs Carr/MC: not able to reduce heat hyperalgesia
[9]
  paw thickness an hour following administration: Neither SPD nor VPA decreased paw thickness
Rats with SNL neuropathy [1]
  ED50 (antiallodynic, SNL model): 269 mg/kg
